In ChEMBL document CHEMBL2406952, “Identification of vitamin d3-based hedgehog pathway inhibitors that incorporate an aromatic a-ring isostere” (ACS Med Chem Lett, 2013):
Active and inactive are the calls of the source. No cut-off for these calls is given here.

Legend:
[1] = Inhibition of Hedgehog signaling in human DaOY cells assessed as downregulation of Gli1 mRNA expression after 48 hrs by RT-PCR analysis; format: cell-based
Procedure, shortened: (§1)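 Gli1 mRNA dose-response after 48 h compound incubation, used to derive IC50 (μM). Each value comes from at least two separate experiments, each performed in triplicate.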

[2] = Inhibition of Hedgehog signaling in mouse M210B4 cells assessed as downregulation of Gli1 mRNA expression after 24 hrs by RT-PCR analysis; format: cell-based; details: M210B4, 24 h
Procedure, shortened: (§2)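 Oxysterol-stimulated cells (20(S)- plus 22(S)-hydroxycholesterol, 5 μM each) were treated with compound across a dose range for 24 h. Gli1 and Ptch mRNA were normalized to ActinB, and IC50 values were derived. VD3 was dosed up to 10 μM.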

[3] = Inhibition of Hedgehog signaling in mouse ASZ001 cells assessed as downregulation of Gli1 mRNA expression after 48 hrs by RT-PCR analysis; format: cell-based; details: ASZ001, 48 h; procedure, shortened: as §1
[4] = Inhibition of Hedgehog signaling in mouse M210B4 cells assessed as downregulation of Ptch mRNA expression after 24 hrs by RT-PCR analysis; format: cell-based; details: M210B4, 24 h; procedure, shortened: as §2
[5] = molecular target: T1, Vitamin D3 receptor (Mus musculus) (UniProt P48281); assay: Activation of VDR in mouse M210B4 cells assessed as upregulation of Cyp24A1 mRNA expression at 5 uM after 24 hrs by RT-PCR analysis relative to DMSO-treated control; format: cell-based
T1 sequence (whole entry): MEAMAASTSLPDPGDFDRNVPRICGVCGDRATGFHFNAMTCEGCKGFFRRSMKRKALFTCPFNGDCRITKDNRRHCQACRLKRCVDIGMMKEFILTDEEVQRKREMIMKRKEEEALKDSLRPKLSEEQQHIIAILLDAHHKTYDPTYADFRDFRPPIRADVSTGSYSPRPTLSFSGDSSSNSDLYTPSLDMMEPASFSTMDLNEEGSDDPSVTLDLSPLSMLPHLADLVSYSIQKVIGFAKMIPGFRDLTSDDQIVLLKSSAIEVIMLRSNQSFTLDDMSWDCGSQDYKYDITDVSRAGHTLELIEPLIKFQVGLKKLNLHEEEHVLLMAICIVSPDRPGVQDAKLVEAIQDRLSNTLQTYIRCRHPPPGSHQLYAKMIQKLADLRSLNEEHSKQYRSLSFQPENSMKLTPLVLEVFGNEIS
Procedure, shortened: (§3)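 Cyp24A1 mRNA normalized to ActinB and expressed relative to DMSO vehicle (set to 1.0). Cells treated for 24 h at 5 μM (some agents at 1 μM).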

[6] = molecular target: T1, Vitamin D3 receptor (Mus musculus); assay: Activation of VDR in mouse ASZ001 cells assessed as upregulation of Cyp24A1 mRNA expression at 5 to 10 uM after 48 hrs by RT-PCR analysis; format: cell-based
Procedure, shortened: (§4)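 Cells exposed to compound for 48 h; Cyp24A1 mRNA expression measured and expressed relative to DMSO vehicle-treated cells, set as 1.0.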

[7] = molecular target: T2, Vitamin D3 receptor (Homo sapiens) (UniProt P11473); assay: Activation of VDR in human DaOY cells assessed as upregulation of Cyp24A1 mRNA expression at 5 uM after 48 hrs by RT-PCR analysis relative to DMSO-treated control; format: cell-based
T2 sequence (whole entry): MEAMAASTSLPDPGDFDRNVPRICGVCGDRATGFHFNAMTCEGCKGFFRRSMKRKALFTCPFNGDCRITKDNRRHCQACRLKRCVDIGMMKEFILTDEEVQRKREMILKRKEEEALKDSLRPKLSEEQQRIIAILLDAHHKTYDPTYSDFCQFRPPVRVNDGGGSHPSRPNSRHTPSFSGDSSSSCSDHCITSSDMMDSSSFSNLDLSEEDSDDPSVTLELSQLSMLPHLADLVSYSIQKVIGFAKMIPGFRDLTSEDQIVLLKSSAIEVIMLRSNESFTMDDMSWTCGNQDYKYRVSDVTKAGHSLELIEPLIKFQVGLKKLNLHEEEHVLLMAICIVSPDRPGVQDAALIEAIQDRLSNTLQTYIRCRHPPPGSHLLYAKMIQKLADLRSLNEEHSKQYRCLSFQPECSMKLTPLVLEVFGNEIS
Procedure, shortened: (§5)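 Cyp24A1 mRNA measured after 48 h exposure to analogue and normalized to ActinB, expressed relative to DMSO vehicle-treated cells (set as 1.0). Single concentrations tested were 2.5, 5 or 10 μM.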

[8] = Inhibition of Hedgehog signaling in mouse C3H10T1/2 cells assessed as downregulation of Ptch mRNA expression after 24 hrs by RT-PCR analysis; format: cell-based; details: for IC50: C3H 10T1/2, 24 h; for inhibition: C3H 10T1/2; procedure, shortened: as §2
[9] = Inhibition of Hedgehog signaling in mouse M210B4 cells assessed as downregulation of Gli1 mRNA expression at 10 uM after 24 hrs by RT-PCR analysis relative to 20(S)-hydroxycholesterol and 22(S)-hydroxycholesterol; format: cell-based
Procedure, shortened: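 M2-10B4 murine bone marrow stromal cells, Hh-responsive, treated for 24 h. Gli1 mRNA normalized to ActinB. Positive control 20(S)-hydroxycholesterol:22(S)-hydroxycholesterol (5 μM each) set as 100% pathway signaling. Values given as % of this level.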

[10] = Inhibition of Hedgehog signaling in mouse C3H10T1/2 cells assessed as downregulation of Gli1 mRNA expression after 24 hrs by RT-PCR analysis; format: cell-based; details: for IC50: C3H 10T1/2, 24 h; for inhibition: C3H 10T1/2; procedure, shortened: as §2
[11] = molecular target: T1, Vitamin D3 receptor (Mus musculus); assay: Activation of VDR in mouse C3H10T1/2 cells assessed as upregulation of Cyp24A1 mRNA expression at 5 uM after 24 hrs by RT-PCR analysis relative to DMSO-treated control; format: cell-based; details: C3H 10T1/2; procedure, shortened: as §3
[12] = molecular target: T1, Vitamin D3 receptor (Mus musculus); assay: Activation of VDR in mouse ASZ001 cells assessed as upregulation of Cyp24A1 mRNA expression at =< 2.5 uM after 48 hrs by RT-PCR analysis; format: cell-based; procedure, shortened: as §4
[13] = Inhibition of Hedgehog signaling in mouse C3H10T1/2 cells assessed as downregulation of Gli1 mRNA expression at 5 uM after 24 hrs by RT-PCR analysis relative to 20(S)-hydroxycholesterol and 22(S)-hydroxycholesterol; format: cell-based; details: C3H 10T1/2
Procedure, shortened: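 Endogenous Gli1 mRNA measured after 24 h at 5 μM and normalized to ActinB with DMSO vehicle set to 1.0. Cells stimulated with 20(S)-hydroxycholesterol plus 22(S)-hydroxycholesterol (5 μM each) define 100% pathway activity, and the analogue effect is given as % of this level.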

[14] = molecular target: T2, Vitamin D3 receptor (Homo sapiens); assay: Binding affinity to human VDR by fluorescence polarization assay
Procedure, shortened: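 Fluorescence polarization competition kit with full-length human VDR and a tight-binding fluorescent VDR ligand, run per manufacturer's instructions. Compounds tested at 50 and 100 μM, with calcitriol as positive control for binding.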

[15] = molecular target: T2, Vitamin D3 receptor (Homo sapiens); assay: Activation of VDR in human DaOY cells assessed as upregulation of Cyp24A1 mRNA expression at 2.5 uM after 48 hrs by RT-PCR analysis relative to DMSO-treated control; format: cell-based; procedure, shortened: as §4
[16] = molecular target: T1, Vitamin D3 receptor (Mus musculus); assay: Activation of VDR in mouse ASZ001 cells assessed as upregulation of Cyp24A1 mRNA expression at 5 uM after 48 hrs by RT-PCR analysis relative to DMSO-treated control; format: cell-based; procedure, shortened: as §5
[17] = molecular target: T1, Vitamin D3 receptor (Mus musculus); assay: Activation of VDR in mouse M210B4 cells assessed as upregulation of Cyp24A1 mRNA expression at 1 uM after 24 hrs by RT-PCR analysis relative to DMSO-treated control; format: cell-based
Procedure, shortened: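 M2-10B4 murine bone marrow stromal cells treated for 24 h at 1 μM; Cyp24A1 mRNA normalized to ActinB and expressed relative to DMSO vehicle, set to 1.0.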

[18] = tested on: Daoy; assay: Downregulation of Gli1 mRNA expression in human DaOY cells at 2.5 uM relative to DMSO-treated control; format: functional
[19] = Inhibition of Hedgehog signaling in mouse ASZ001 cells assessed as downregulation of Gli1 mRNA expression at 10 uM after 48 hrs by RT-PCR analysis relative to control; values are per cent of control
[20] = molecular target: T2, Vitamin D3 receptor (Homo sapiens); assay: Activation of VDR in human DaOY cells assessed as upregulation of Cyp24A1 mRNA expression at 10 uM after 48 hrs by RT-PCR analysis relative to DMSO-treated control; format: cell-based; procedure, shortened: as §5
[21] = molecular target: T2, Vitamin D3 receptor (Homo sapiens); assay: Activation of VDR in human HT-29 assessed as upregulation of Cyp24A1 mRNA expression after 6 hrs by Northern blotting analysis

Row | SMILES | IC50 [1] | IC50 [3] | fold change (FC) [11] | Gli1 mRNA level (% of OHC control) [13] | Activity [14] | further results
1 | CS(=O)(=O)c1ccc(C(=O)Nc2ccc(Cl)c(-c3ccccn3)c2)c(Cl)c1 [VISMODEGIB] | 86 nM | 40 nM |  |  |  | IC50 [2]: 200 nM; IC50 [4]: 140 nM
2 | C=C1CC[C@H](O)C/C1=C/C=C1\CCC[C@]2(C)[C@@H]([C@H](C)CCCC(C)C)CC[C@@H]12 [CHOLECALCIFEROL] | > 10000 nM | 2100 nM | 8340 | 35.7% |  | fold change (FC) [5]: 274; Activity [6]: Active; fold change (FC) [7]: 149; IC50 [8]: 2900 nM; inhibition [9]: 53%; IC50 [2]: > 10000 nM; IC50 [10]: 4100 nM; Activity [12]: Active; IC50 [4]: > 10000 nM
3 | CC(C)CCC[C@@H](C)[C@H]1CC[C@H]2[C@@H](OC(=O)c3cccc(OCc4ccccc4)c3)CCC[C@]12C |  |  | 1 | 116% | > 100 µM | 
4 | CC1=C2C[C@H]3[C@@H](CC=C4C[C@@H](O)CC[C@@]43C)[C@@H]2CC[C@]12O[C@@H]1C[C@H](C)CN[C@H]1[C@H]2C [CYCLOPAMINE] | 160 nM | 660 nM |  |  |  | fold change (FC) [15]: 1; IC50 [2]: 800 nM; fold change (FC) [16]: 0.8; IC50 [4]: 430 nM; fold change (FC) [17]: 1.5
5 | CNc1cccc(C(=O)O[C@H]2CCC[C@]3(C)[C@@H]([C@H](C)CCCC(C)C)CC[C@@H]23)c1 |  |  | 1.6 | 97.8% | > 100 µM | 
6 | O=C(CCCCCCC(=O)Nc1ccccc1)NO [VORINOSTAT] |  |  |  |  |  | fold change (FC) [18]: 1.51
7 | CC(C)CCC[C@@H](C)[C@H]1CC[C@H]2[C@@H](O)CCC[C@]12C | > 10000 nM | > 10000 nM | 3.6 | 46.4% |  | level, % of control [19]: 65%; fold change (FC) [7]: 0.8; IC50 [8]: 2800 nM; fold change (FC) [16]: 2.4; IC50 [10]: 3100 nM
8 | CC(C)CCC[C@@H](C)[C@H]1CC[C@H]2[C@@H](OC(=O)c3cccc(N)c3)CCC[C@]12C | 9200 nM | 7100 nM | 24.3 | 2.4% | > 100 µM | fold change (FC) [7]: 0.5; inhibition [8]: Dose-dependent effect; IC50 [8]: 4500 nM; fold change (FC) [16]: 2.5; inhibition [10]: Dose-dependent effect; IC50 [10]: 2800 nM
9 | COc1cccc(C(=O)O[C@H]2CCC[C@]3(C)[C@@H]([C@H](C)CCCC(C)C)CC[C@@H]23)c1 |  |  | 1.3 | 104% | > 100 µM | 
10 | CC(C)CCC[C@@H](C)[C@H]1CC[C@H]2[C@@H](OC(=O)c3cccc(C(=O)O)c3)CCC[C@]12C |  |  | 6.7 | 40% | > 100 µM | 
11 | COC[C@H]1OC(=O)c2coc3c2[C@@]1(C)C1=C(C3=O)[C@@H]2CCC(=O)[C@@]2(C)C[C@H]1OC(C)=O [WORTMANNIN] |  |  |  |  |  | fold change (FC) [18]: 0.92
12 | CC(C)CCC[C@@H](C)[C@H]1CC[C@H]2[C@@H](OC(=O)c3cccc(Cl)c3)CCC[C@]12C |  |  | 1.2 | 107% | > 100 µM | 
13 | O=C(O)c1cccc(O)c1 |  |  | 1.6 | 92.6% | > 100 µM | 
14 | CC(C)CCC[C@@H](C)[C@H]1CC[C@H]2[C@@H](OC(=O)c3ccccc3)CCC[C@]12C | > 10000 nM | > 10000 nM | 1.2 | 105% | > 100 µM | fold change (FC) [20]: 0.6; fold change (FC) [16]: 1.1
15 | Cc1ccc(NC(=O)c2ccc(CN3CCN(C)CC3)cc2)cc1Nc1nccc(-c2cccnc2)n1 [IMATINIB] |  |  |  |  |  | fold change (FC) [18]: 0.98
16 | CC(=O)c1cccc(C(=O)O[C@H]2CCC[C@]3(C)[C@@H]([C@H](C)CCCC(C)C)CC[C@@H]23)c1 |  |  | 1.6 | 77.5% | > 100 µM | 
17 | CC(C)CCC[C@@H](C)[C@H]1CC[C@H]2[C@@H](OC(=O)c3cccc(O)c3)CCC[C@]12C | 3700 nM | 5200 nM | 22.2 | 1.9% | > 100 µM | fold change (FC) [5]: 1.2; Activity [21]: inactive; fold change (FC) [7]: 0.4; inhibition [8]: Dose-dependent effect; IC50 [8]: 1100 nM; IC50 [2]: 1100 nM; fold change (FC) [16]: 1.9; inhibition [10]: Dose-dependent effect; IC50 [10]: 740 nM; IC50 [4]: 1700 nM
